Activity calls are given as the source filed them.
Key:
Assay type in all cases: cell-based
[1] = test system: Quadruplex DNA; assay: Stabilization of AR G-quadruplex oligonucleotide in human LNCAP cells assessed as reduction in AR-FL protein level by immunoblotting assay
Procedure, shortened: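 Lysate proteins immunoblotted. Vinculin or β-actin used as loading control, peroxidase-linked secondary antibodies, ECL chemiluminescent detection, autoradiography, densitometric scan. Untreated cells received DMSO.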

[2] = test system: Quadruplex DNA; assay: Stabilization of AR G-quadruplex oligonucleotide in human 22Rv1 cells assessed as reduction in AKT1 phosphorylation at S473 residues at IC50 after 48 hrs by Western immunoblot assay
[3] = test system: Quadruplex DNA; assay: Stabilization of AR G-quadruplex oligonucleotide in human 22Rv1 cells assessed as down-regulation of CCND1 mRNA expression at IC50 after 48 hrs by RT-PCR analysis
Procedure, shortened: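 Transcripts quantified by TaqMan real-time PCR with RNaseP as normalizer; relative quantity versus untreated cells by the 2−ΔΔCt method. Panel genes measured with a 92-gene cancer-mechanism TaqMan array.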

Measured: Activity

CN(C)CCCn1c(=O)c2ccc3c(=O)n(CCCN(C)C)c(=O)c4c5[nH]c6ccccc6[nH]c5c(c1=O)c2c34.Cl.Cl
active: all assays above

Reference: ChEMBL document CHEMBL4411261, “Down-Regulation of the Androgen Receptor by G-Quadruplex Ligands Sensitizes Castration-Resistant Prostate Cancer Cells to Enzalutamide” (J Med Chem, 2018)
